Results: ChEMBL document CHEMBL2146394, “Design and synthesis of pyrrolo[3,2-d]pyrimidine HER2/EGFR dual inhibitors: improvement of the physicochemical and pharmacokinetic profiles for potent in vivo anti-tumor efficacy” (Bioorg Med Chem, 2012)

Assays:
[1] = Apparent permeability across basolateral to apical side in human Caco2 cells at 10 umol/L; assay type: ADME, cell-based; settings: Caco-2
Procedure, shortened: (§1)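 Confluent Caco-2 monolayers on collagen-coated polycarbonate Transwell membranes. HBSS with 10 mmol/L HEPES, 15 mmol/L glucose and 1% BSA, pH 7.3–7.5. Compound dosed at 10 µmol/L apically (A→B) or basolaterally (B→A), 37 °C, 5% CO₂. Receivers sampled at 1 and 2 h; LC/MS/MS. Papp from receiver concentration slope; duplicates.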

[2] = Apparent permeability across apical to basolateral side in human Caco2 cells at 10 umol/L; assay type: ADME, cell-based; settings: Caco-2; procedure, shortened: as §1
[3] = biological target: Receptor tyrosine-protein kinase erbB-2 (Homo sapiens, UniProt P04626); assay: Inhibition of human N-terminal DYKDDDD tagged HER2 cytoplasmic domain amino acid 676 to 1255 expressed in baculovirus after 5 mins by scintillation counter
Sequence of Receptor tyrosine-protein kinase erbB-2 (P04626 whole entry, the tested form may be a part): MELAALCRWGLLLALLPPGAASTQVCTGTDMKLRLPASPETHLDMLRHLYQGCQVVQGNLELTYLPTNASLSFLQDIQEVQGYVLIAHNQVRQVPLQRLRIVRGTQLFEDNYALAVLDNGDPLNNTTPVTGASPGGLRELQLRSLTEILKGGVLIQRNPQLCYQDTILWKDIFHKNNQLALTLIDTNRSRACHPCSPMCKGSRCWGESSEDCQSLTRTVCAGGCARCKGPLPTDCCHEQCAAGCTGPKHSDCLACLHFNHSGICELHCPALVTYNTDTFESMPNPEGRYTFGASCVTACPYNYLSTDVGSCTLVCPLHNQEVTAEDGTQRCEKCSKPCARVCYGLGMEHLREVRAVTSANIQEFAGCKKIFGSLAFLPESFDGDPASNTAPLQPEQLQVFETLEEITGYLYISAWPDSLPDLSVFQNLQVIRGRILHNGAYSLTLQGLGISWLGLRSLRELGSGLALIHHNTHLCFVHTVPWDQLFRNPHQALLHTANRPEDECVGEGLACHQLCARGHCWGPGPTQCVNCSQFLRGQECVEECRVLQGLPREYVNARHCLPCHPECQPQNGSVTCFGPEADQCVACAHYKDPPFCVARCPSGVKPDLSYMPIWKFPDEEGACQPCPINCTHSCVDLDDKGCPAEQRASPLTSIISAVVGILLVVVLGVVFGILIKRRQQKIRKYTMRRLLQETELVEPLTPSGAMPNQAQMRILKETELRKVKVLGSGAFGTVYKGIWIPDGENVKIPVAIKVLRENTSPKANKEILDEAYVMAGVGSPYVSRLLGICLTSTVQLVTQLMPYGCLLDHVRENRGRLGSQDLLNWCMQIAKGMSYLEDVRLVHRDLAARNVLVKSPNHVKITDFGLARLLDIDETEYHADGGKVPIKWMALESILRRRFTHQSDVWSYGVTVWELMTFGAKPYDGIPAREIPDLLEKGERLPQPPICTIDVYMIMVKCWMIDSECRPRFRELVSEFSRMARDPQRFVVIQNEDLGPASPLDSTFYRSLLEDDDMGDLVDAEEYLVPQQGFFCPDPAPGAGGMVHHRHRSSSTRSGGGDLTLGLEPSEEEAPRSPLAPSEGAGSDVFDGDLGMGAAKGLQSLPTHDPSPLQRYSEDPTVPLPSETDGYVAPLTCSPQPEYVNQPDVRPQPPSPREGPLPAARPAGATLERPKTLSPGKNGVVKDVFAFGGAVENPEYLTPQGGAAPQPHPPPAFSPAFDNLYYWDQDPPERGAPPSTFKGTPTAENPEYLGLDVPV
Procedure, shortened: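 FLAG-purified HER2 cytoplasmic domain in 50 mmol/L Tris-HCl pH 7.5, 5 mmol/L MnCl₂, 0.01% Tween-20, 2 mmol/L DTT, with poly-Glu-Tyr (4:1) and [γ-³²P]ATP. Compound and enzyme preincubated 5 min at room temperature; reaction started with ATP, 10 min at room temperature. Stopped with 10% TCA, filter-harvested, washed with 3% phosphoric acid, scintillation counted.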

BT-474 [4] = assay: Growth inhibition of HER2 over-expressing human BT474 cells after 5 days; assay type: functional; settings: BT-474, 120 h
Procedure, shortened: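 BT-474 cells kept in RPMI 1640 with 10% heat-inactivated FBS. Seeded at 3×10⁴ cells/well and allowed to attach overnight. Treated continuously with compound for 5 days. Live cells counted with a particle analyzer; GI₅₀ derived.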

[5] = biological target: Epidermal growth factor receptor (Homo sapiens, UniProt P00533); assay: Inhibition of human N-terminal DYKDDDD tagged EGFR cytoplasmic domain amino acid 669 to 1210 expressed in baculovirus after 5 mins by scintillation counter
Sequence of Epidermal growth factor receptor (P00533 whole entry, the tested form may be a part): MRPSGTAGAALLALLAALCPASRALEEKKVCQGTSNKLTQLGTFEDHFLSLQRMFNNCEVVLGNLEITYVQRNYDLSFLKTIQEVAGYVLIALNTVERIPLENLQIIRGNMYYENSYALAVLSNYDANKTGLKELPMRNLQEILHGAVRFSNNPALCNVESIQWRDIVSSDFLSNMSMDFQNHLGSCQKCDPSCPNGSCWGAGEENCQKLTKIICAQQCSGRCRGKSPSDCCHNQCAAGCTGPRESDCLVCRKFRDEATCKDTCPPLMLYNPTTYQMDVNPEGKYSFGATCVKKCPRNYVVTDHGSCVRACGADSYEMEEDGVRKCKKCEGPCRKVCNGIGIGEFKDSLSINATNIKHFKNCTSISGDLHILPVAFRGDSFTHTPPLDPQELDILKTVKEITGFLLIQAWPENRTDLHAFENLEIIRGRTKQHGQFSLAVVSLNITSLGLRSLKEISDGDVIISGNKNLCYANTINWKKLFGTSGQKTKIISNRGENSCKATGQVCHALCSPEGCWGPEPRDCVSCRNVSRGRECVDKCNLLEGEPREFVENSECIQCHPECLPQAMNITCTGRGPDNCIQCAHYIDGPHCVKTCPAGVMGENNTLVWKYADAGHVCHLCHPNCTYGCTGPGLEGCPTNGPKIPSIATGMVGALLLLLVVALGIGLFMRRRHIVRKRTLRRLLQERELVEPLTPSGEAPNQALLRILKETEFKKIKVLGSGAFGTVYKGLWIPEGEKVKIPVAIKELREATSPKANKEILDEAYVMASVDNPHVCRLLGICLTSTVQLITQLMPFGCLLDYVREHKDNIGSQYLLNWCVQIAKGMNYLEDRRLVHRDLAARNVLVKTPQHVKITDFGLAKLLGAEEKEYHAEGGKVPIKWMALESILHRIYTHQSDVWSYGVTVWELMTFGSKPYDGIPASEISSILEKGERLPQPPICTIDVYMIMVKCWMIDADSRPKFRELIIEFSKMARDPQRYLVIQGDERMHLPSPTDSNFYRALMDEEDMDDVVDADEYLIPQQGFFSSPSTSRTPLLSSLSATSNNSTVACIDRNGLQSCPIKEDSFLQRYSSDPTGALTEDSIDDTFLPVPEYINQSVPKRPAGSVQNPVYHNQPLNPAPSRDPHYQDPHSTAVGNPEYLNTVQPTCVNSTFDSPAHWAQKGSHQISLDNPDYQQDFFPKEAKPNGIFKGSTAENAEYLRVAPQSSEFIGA

[6] = Metabolic stability in human hepatic microsomes at 1 umol/L after 20 mins; assay type: ADME; settings: liver microsomes, read-out: Stability
Procedure, shortened: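 Human liver microsomes (0.2 mg/mL protein) with 1 µmol/L compound in 50 mmol/L phosphate pH 7.4 plus an NADPH-generating system (glucose-6-phosphate, β-NADP⁺, G6PDH, MgCl₂). Incubated at 37 °C for 0 and 20 min, stopped with acetonitrile, duplicates. Remaining compound measured by HPLC with photodiode array detection.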

[7] = Metabolic stability in mouse hepatic microsomes at 1 umol/L after 20 mins; assay type: ADME; settings: liver microsomes, read-out: Stability
BT-474 [8] = assay: Antitumor activity against human BT474 cells xenografted in BALB/c nu/nu mouse at 100 mg/kg, po bid administered 14 days measured on day 31 relative to control; assay type: functional
Procedure, shortened: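 BT-474 xenografts: 1×10⁷ cells in Matrigel implanted subcutaneously into the right flank of female BALB/c nu/nu mice. Estradiol dipropionate 0.25 mg given intramuscularly on days 0 and 7. Tumours of 200–300 mm³ used. Dosing 100 mg/kg orally bid in 0.5% methylcellulose for 14 days. Volume a×b²/2 by calipers. T/C (%) compared at day 31.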

Papp B→A at 10 µM [1] [×10⁻⁶ cm/s] | Papp A→B at 10 µM [2] [×10⁻⁶ cm/s] | IC50 [3] [nM] | GI50 (BT-474 [4]) [nM] | IC50 [5] [nM] | microsomal CLint at 1 µM [6] [µL/min/mg] | microsomal CLint at 1 µM [7] [µL/min/mg] | Structure (SMILES) | T/C (BT-474 [8]) [%]
4.26 | 2.87 | 17 | 55 | 47 | 38 | 23 | CC(C)(C(=O)NCCn1ccc2ncnc(Nc3ccc(Oc4cccc(C(F)(F)F)c4)c(Cl)c3)c21)S(C)(=O)=O | 43
6.79 | 0.67 | 2.9 | 3.9 | 6.7 | 11 |  | CS(=O)(=O)CC(=O)NCCn1ccc2ncnc(Nc3ccc(Oc4cccc(Cl)c4)c(Cl)c3)c21 | 
 |  | 4.1 | 32 | 9.8 | 4 |  | CC(C(=O)NCCn1ccc2ncnc(Nc3ccc(Oc4cccc(Cl)c4)c(Cl)c3)c21)S(C)(=O)=O (stereo not drawn) | 
